Tested on in the first data set: not listed separately
Nature of the data set: Cytotoxicity against hamster BHK-21 cells incubated for 4 days by MTS assay. In kind it is toxicity, cell-based, Mesocricetus auratus. Particulars: BHK-21 cells, time 4 day. A general note: Formazan colour is commonly taken as a measure of viable cells.
Broadly, the CC50 is the concentration at which the toxic effect on the cells reaches its halfway point. Consider `NNc1ccn([C@@H]2O[C@H](CO)[C@@H](O)[C@H]2O)c(=O)n1`, for which the CC50 at 96 h amounted to 100 µM.
Turning to `CCOC(=O)CNc1ccn([C@@H]2O[C@H](CO)[C@@H](O)[C@H]2O)c(=O)n1`, the CC50 at 96 h was found to be 100 µM.
Same read-out and setting: in the case of `CCOC(=O)[C@H](CC(C)C)Nc1ccn([C@@H]2O[C@H](CO)[C@@H](O)[C@H]2O)c(=O)n1` it was 100 µM.
Turning to `CC(C)(C)OC(=O)NNc1ccn([C@@H]2O[C@H](CO)[C@@H](O)[C@H]2O)c(=O)n1`, the CC50 at 96 h was determined as 100 µM.

Another data set concerns Vero. Nature of the data set: Cytotoxicity against African green monkey Vero cells assessed as reduction in cell viability incubated for 24 hrs by MTT assay. In kind it is toxicity, cell-based. Particulars: chlorocebus sabaeus, vero, 24 h. The essentials: (§1)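 Viability of non-infected or infected cells (Vero CCL-81 or MDCK CCL-34) measured by MTT; CC50 calculated by nonlinear regression.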
Turning to `NNc1ccn([C@@H]2O[C@H](CO)[C@@H](O)[C@H]2O)c(=O)n1`, the CC50 was greater than 100 µM.
Regarding `CCOC(=O)CNc1ccn([C@@H]2O[C@H](CO)[C@@H](O)[C@H]2O)c(=O)n1`, the CC50 is greater than 100 µM.
On the same count and under the same terms, for `CCOC(=O)[C@H](CC(C)C)Nc1ccn([C@@H]2O[C@H](CO)[C@@H](O)[C@H]2O)c(=O)n1` the value was greater than 100 µM; for `CC(C)(C)OC(=O)NNc1ccn([C@@H]2O[C@H](CO)[C@@H](O)[C@H]2O)c(=O)n1`, greater than 100 µM.

Another data set has as its system dengue virus type 2. Description: Antiviral activity against Dengue virus 2 infected in hamster BHK-21 cells incubated for 48 hrs by renilla luciferase based assay. Particulars: BHK-21, 48 h. It counts as functional, organism-based. In a few lines:
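DENV-2 replicon-bearing BHK-21 cells (DENV2-BHK); replication read out with a Renilla luciferase assay system; EC50 calculated by nonlinear regression.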
As a reminder, the EC50 is the concentration at which the effect is half-maximal. The compound `NNc1ccn([C@@H]2O[C@H](CO)[C@@H](O)[C@H]2O)c(=O)n1` registered a 50% effective concentration (EC50) of 100 µM.
Regarding `CCOC(=O)CNc1ccn([C@@H]2O[C@H](CO)[C@@H](O)[C@H]2O)c(=O)n1`, the EC50 was 100 µM.
On the same count and under the same terms, for `CCOC(=O)[C@H](CC(C)C)Nc1ccn([C@@H]2O[C@H](CO)[C@@H](O)[C@H]2O)c(=O)n1` the value was 100 µM; for `CC(C)(C)OC(=O)NNc1ccn([C@@H]2O[C@H](CO)[C@@H](O)[C@H]2O)c(=O)n1`, 100 µM.

The next data set relates to Influenza A virus. Description: Antiviral activity against Influenza A virus A/Hong Kong/8/68 (H3N2) infected in MDCK cells assessed as reduction in virus-induced cytopathic effect pre-infected with cells for 1 hrs followed by compound addition and measured after 3 days by fluorescein diacetate-based cell viability assay. In kind it is functional, organism-based.
Conditions: not given
`NNc1ccn([C@@H]2O[C@H](CO)[C@@H](O)[C@H]2O)c(=O)n1`: the EC50 was greater than 100 µM.
Still for that read-out and setting: for `CCOC(=O)CNc1ccn([C@@H]2O[C@H](CO)[C@@H](O)[C@H]2O)c(=O)n1` the value was greater than 100 µM; for `CCOC(=O)[C@H](CC(C)C)Nc1ccn([C@@H]2O[C@H](CO)[C@@H](O)[C@H]2O)c(=O)n1`, greater than 100 µM; for `CC(C)(C)OC(=O)NNc1ccn([C@@H]2O[C@H](CO)[C@@H](O)[C@H]2O)c(=O)n1`, greater than 100 µM.

For a further data set, the system named is MDCK. Nature of the data set: Cytotoxicity against MDCK cells assessed as reduction in cell viability measured for 48 hrs by MTT assay. It counts as toxicity, cell-based, Canis lupus familiaris. Particulars: dog, mdck, 48 h. The essentials: as §1
For `NNc1ccn([C@@H]2O[C@H](CO)[C@@H](O)[C@H]2O)c(=O)n1`, the CC50 was greater than 100 µM.
On to `CCOC(=O)CNc1ccn([C@@H]2O[C@H](CO)[C@@H](O)[C@H]2O)c(=O)n1`, for which the CC50 is greater than 100 µM.
Still for that read-out and setting: in the case of `CCOC(=O)[C@H](CC(C)C)Nc1ccn([C@@H]2O[C@H](CO)[C@@H](O)[C@H]2O)c(=O)n1` it was greater than 100 µM.
With `CC(C)(C)OC(=O)NNc1ccn([C@@H]2O[C@H](CO)[C@@H](O)[C@H]2O)c(=O)n1`, the CC50 is greater than 100 µM.

A further data set concerns Influenza B virus. Nature of the data set: Antiviral activity against Influenza B virus B/Lee/40 infected in MDCK cells assessed as reduction in virus-induced cytopathic effect pre-infected with cells for 1 hrs followed by compound addition and measured after 3 days by fluorescein diacetate-based cell viability assay. In kind it is functional, organism-based. Particulars: B/Lee/40, MDCK.
For the compound `NNc1ccn([C@@H]2O[C@H](CO)[C@@H](O)[C@H]2O)c(=O)n1`, the EC50 was greater than 100 µM.
On the same count and under the same terms, for `CCOC(=O)CNc1ccn([C@@H]2O[C@H](CO)[C@@H](O)[C@H]2O)c(=O)n1` the value was greater than 100 µM; for `CCOC(=O)[C@H](CC(C)C)Nc1ccn([C@@H]2O[C@H](CO)[C@@H](O)[C@H]2O)c(=O)n1`, greater than 100 µM; for `CC(C)(C)OC(=O)NNc1ccn([C@@H]2O[C@H](CO)[C@@H](O)[C@H]2O)c(=O)n1`, greater than 100 µM.

A further data set concerns Influenza A virus. Nature of the data set: Antiviral activity against Influenza A virus A/Puerto Rico/8/34 (H1N1) infected in MDCK cells assessed as reduction in virus-induced cytopathic effect pre-infected with cells for 1 hrs followed by compound addition and measured after 3 days by fluorescein diacetate-based cell viability assay. In kind it is functional, organism-based.
Conditions: not given
Background: Cytopathic effects are the visible damage that an infection or toxin causes in cultured cells.
Turning to `NNc1ccn([C@@H]2O[C@H](CO)[C@@H](O)[C@H]2O)c(=O)n1`, the EC50 was greater than 100 µM.
The same measure, in the same setting: in the case of `CCOC(=O)CNc1ccn([C@@H]2O[C@H](CO)[C@@H](O)[C@H]2O)c(=O)n1` it was greater than 100 µM; in that of `CCOC(=O)[C@H](CC(C)C)Nc1ccn([C@@H]2O[C@H](CO)[C@@H](O)[C@H]2O)c(=O)n1`, greater than 100 µM.
Still for that read-out and setting: for `CC(C)(C)OC(=O)NNc1ccn([C@@H]2O[C@H](CO)[C@@H](O)[C@H]2O)c(=O)n1` the value was greater than 100 µM.

The next data set deals with SARS-CoV-2. Description: Antiviral activity against SARS-CoV-2 (hCoV-19/Korea/KCDC-06/2020) infected in African green monkey Vero cells preincubated with cells for 24 hrs followed by viral infection and measured after 24 hrs by DAPI-staining based fluorescence assay. In kind it is functional, organism-based. Particulars: Severe acute respiratory syndrome coronavirus 2, hCoV-19/Korea/KCDC-06/2020, Vero.
In turn, `NNc1ccn([C@@H]2O[C@H](CO)[C@@H](O)[C@H]2O)c(=O)n1` had a half-maximal effective concentration (EC50) greater than 100 µM.
On the same count and under the same terms, for `CCOC(=O)CNc1ccn([C@@H]2O[C@H](CO)[C@@H](O)[C@H]2O)c(=O)n1` the value was greater than 100 µM; for `CCOC(=O)[C@H](CC(C)C)Nc1ccn([C@@H]2O[C@H](CO)[C@@H](O)[C@H]2O)c(=O)n1`, greater than 100 µM; for `CC(C)(C)OC(=O)NNc1ccn([C@@H]2O[C@H](CO)[C@@H](O)[C@H]2O)c(=O)n1`, greater than 100 µM.

The record behind these values is ChEMBL document CHEMBL5252569, “Synthesis and biological evaluation of new β-D-N4-hydroxycytidine analogs against SARS-CoV-2, influenza viruses and DENV-2” (Bioorg Med Chem Lett, 2023).
